For series [1], the system named is Liver. Briefly: Drug level in human liver microsomes treated with CBS-3595 at 10 to 100 uM. The series is classed as ADME, microsome. An outline of the steps: (§1)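 Test compound incubated at 10, 30 and 100 μM with liver microsomes from rat, Cynomolgus monkey or human, and metabolites monitored.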
In general terms: Liver microsomes are vesicles of endoplasmic reticulum, rich in cytochrome P450 enzymes.

In series [2] the test system is Liver. The series can be described thus: Drug level in rat liver microsomes treated with CBS-3595 at 10 to 100 uM. The series is classed as ADME, microsome. The procedure, abridged: as §1
Series [3] in a line: Drug level in cynomolgus monkey liver microsomes treated with CBS-3595 at 10 to 100 uM. The series is classed as ADME, Macaca fascicularis, microsome. An outline of the steps: as §1
Series [4] concerns Rattus norvegicus. The series can be described thus: In vivo inhibition of P38 MAPKalpha in Lewis rat assessed as decrease in LPS-stimulated TNFalpha level in serum at 30 mg/kg pretreated for 3 hrs followed by LPS addition measured after 1.5 hrs post dose. The series is classed as functional, organism-based.
Series [5] relates to Rattus norvegicus. The series can be described thus: In vivo inhibition of P38 MAPKalpha in Sprague-Dawley rat assessed as decrease in LPS-stimulated TNFalpha level in serum at 3 mg/kg, po pretreated for 1 hr followed by LPS addition measured after 2 hrs relative to control. The series is classed as functional.
Series [6] deals with Rattus norvegicus. Briefly: In vivo inhibition of P38 MAPKalpha in Lewis rat assessed as decrease in LPS-stimulated TNFalpha level in serum at 30 mg/kg pretreated for 1 hrs followed by LPS addition measured after 1.5 hrs post dose. The series is classed as functional, organism-based.
The species entered for series [7] is Homo sapiens. The series can be described thus: Inhibition of PDE4 in LPS-stimulated human whole blood assessed as decrease in leukotriene B4 level in plasma.
In series [8] the test system is Rattus norvegicus. The series can be described thus: In vivo inhibition of P38 MAPKalpha in Lewis rat assessed as decrease in LPS-stimulated TNFalpha level in serum at 10 mg/kg, po pretreated for 1 hr followed by LPS addition measured after 1.5 hrs post dose relative to control. The series is classed as functional. An outline of the steps: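 Lewis rats, n = 8/group: females dosed orally at 10 mg/kg at −1, −3 or −5 h relative to LPS challenge, plus one male group dosed at −1 h. Male and female vehicle controls were given at −1 h. Serum TNFα was measured after LPS and compared with vehicle.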

A short description of series [9]: Apparent permeability in human Caco2 cells at 10 uM. The series is classed as ADME, cell-based. The settings on record: Caco-2. (In general: Caco-2 monolayers are a common model of the intestinal barrier.)
A short description of series [10]: Fraction unbound in human plasma. The series is classed as ADME, cell-free. An outline of the steps:
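Plasma protein binding measured in human, Sprague–Dawley rat and Cynomolgus monkey plasma at 1, 10 and 30 μM compound. Reported as unbound fraction (%).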

For series [11], the species on record is Homo sapiens. The series can be described thus: Inhibition of PDE4 in human U937 cells assessed as [3H]cAMP hydrolysis at 10 uM relative to control. The series is classed as cell-based.
Series [12] deals with Mitogen-activated protein kinase 14 (Homo sapiens, UniProt Q16539). The series can be described thus: Inhibition of p38alpha MAPK (unknown origin) at 1 uM relative to control.
Mitogen-activated protein kinase 14, sequence (Q16539 whole entry): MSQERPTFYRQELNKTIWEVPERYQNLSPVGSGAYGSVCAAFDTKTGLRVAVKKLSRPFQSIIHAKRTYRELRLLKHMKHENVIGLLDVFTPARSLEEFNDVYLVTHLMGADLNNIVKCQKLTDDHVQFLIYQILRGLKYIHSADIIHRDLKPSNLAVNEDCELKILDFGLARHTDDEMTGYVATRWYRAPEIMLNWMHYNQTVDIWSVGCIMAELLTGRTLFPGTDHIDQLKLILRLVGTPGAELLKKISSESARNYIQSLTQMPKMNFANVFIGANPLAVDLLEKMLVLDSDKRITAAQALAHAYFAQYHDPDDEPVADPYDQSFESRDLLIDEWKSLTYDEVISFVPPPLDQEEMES

The source made the active and inactive calls. The rule behind the calls is not given here.

On to `CC(=O)Nc1cc(-c2c(-c3ccc(F)cc3)nc(S(C)(=O)=O)n2C)ccn1`, for which the Drug metabolism result (in the series with Liver [1]; with Liver [2]; in series [3]) was “Metabolite_Detected” each time.

In general, inhibition refers to the share of the control response that was lost under treatment. In general, inhibition in vivo refers to the change of the read-out against control, counted positive when it falls. Consider `C[S+]([O-])c1ccc(-c2nc(-c3ccc(F)cc3)c(-c3ccncc3)[nH]2)cc1` (stereo unspecified) [SB-203580], for which the inhibition entry in the series on Rattus norvegicus [4] and in the series on Rattus norvegicus [6] was “Active” in each case. Besides, the inhibition in vivo at 3 mg/kg in the series with Rattus norvegicus [5] is 37%. Moreover, the inhibition result in the series filed under Homo sapiens [7] was “inactive”.

For the compound `CCc1nc(-c2cccc(C)c2)c(-c2ccnc(NC(=O)c3ccccc3)c2)s1` [TAK-715], the inhibition in vivo at 10 mg/kg with Rattus norvegicus [8] was 6%.

By Papp is commonly meant the rate of passage across a membrane or cell layer, normalised by area and donor concentration. Turning to `CC(C)NCC(O)COc1cccc2ccccc12` (stereo unspecified) [PROPRANOLOL], the Papp at 10 µM in series [9] is 71.1 ×10⁻⁶ cm/s.

A word on the fraction unbound: it is free concentration divided by total concentration. `O=C(Nc1c(Cl)c[n+]([O-])cc1Cl)c1ccc(OC(F)F)c(OCC2CC2)c1`: the fraction unbound in series [10] stood at 0.04.

On to `CS(=O)(=O)c1nc(-c2ccc(F)cc2)c(-c2ccnc(NC3CCOCC3)c2)[nH]1`, for which, in the series listed under Homo sapiens [11], the inhibition worked out at 36%. Also, in the series on Rattus norvegicus [8], the inhibition in vivo at 10 mg/kg came out at 21%.

Turning to `Cn1c(S(C)(=O)=O)nc(-c2ccc(F)cc2)c1-c1ccnc(N)c1`, the Drug metabolism entry (with Liver [1]; in the series on Liver [2]; in series [3]) was “Metabolite_Detected” in each case.

The compound `CC(=O)Nc1cc(-c2c(-c3ccc(F)cc3)nc([S@+](C)[O-])n2C)ccn1` showed an inhibition in series [12] of 11%.

The record behind these values is ChEMBL document CHEMBL4028848, “Discovery of N-{4-[5-(4-Fluorophenyl)-3-methyl-2-methylsulfanyl-3H-imidazol-4-yl]-pyridin-2-yl}-acetamide (CBS-3595), a Dual p38α MAPK/PDE-4 Inhibitor with Activity against TNFα-Related Diseases” (J Med Chem, 2017).
